The solubility is the concentration that dissolves in the medium under given conditions. High values mean a readily soluble substance, low ones a poorly soluble substance. The term MIC90 denotes an inhibitory concentration at the 90% level, which refers to growth in some studies and to a panel of isolates in others. A higher MIC90 goes with lower susceptibility. What is called IC50 is the concentration that gives 50% inhibition. By clearance is commonly meant the volume of plasma or blood freed of the substance per unit of time. Low values mean inefficient removal, high ones efficient removal. In general, half-life refers to how long it takes for the measured level to halve. Low readings indicate fast loss, high ones slow loss. The term AUC denotes the area under the concentration-time curve, a measure of exposure. A higher AUC goes with more exposure. The term bioavailability denotes the share of a dose that reaches the circulation, judged against a reference dose that is usually intravenous. One may read the Vd as a proportionality between amount in the body and measured concentration, not a real space. The low end stands for little distribution into tissue, the high end for wide distribution into tissue. As a reminder, the inhibition is the drop in the measured response relative to a control, in per cent.

Data set [1] in a line: Aqueous solubility of the compound. The settings on record: buffer. Type of data set: physicochemical.
The test system of data set [2] is Pseudomonas aeruginosa. Nature of the data set: Antimicrobial activity against Pseudomonas aeruginosa PAO1 after 18 to 20 hrs by broth microdilution. The data set is classed as functional. Put shortly: (§1)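 Broth microdilution followed CLSI guidelines in Mueller Hinton broth. Inocula were grown 18–20 h at 35 °C on blood agar. Compound in DMSO was tested in doubling dilutions from 64 to 0.06 µg/mL, at 2% DMSO final. Plates were incubated 18–20 h and read at OD 620 nm. MIC was taken as the concentration giving >90% growth inhibition.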
(In general: Broth dilution looks for growth in wells or tubes with falling amounts of substance.)

Data set [3] in a line: Inhibition of Escherichia coli topoisomerase IV ATPase activity.
Data set [4] has as its system Pseudomonas aeruginosa. Nature of the data set: Antimicrobial activity against Pseudomonas aeruginosa clinical isolate after 18 to 20 hrs by broth microdilution. Type of data set: functional. In a few lines: as §1
Data set [5] concerns Escherichia coli. As to the kind of experiment: Antimicrobial activity against Escherichia coli after 18 to 20 hrs by broth microdilution. The data set is classed as functional. In a few lines:
as §1

Data set [6] can be described thus: Clearance in rat at 10 mg/kg, iv. Details: dose 10 mg/kg, route intravenous. The data set is classed as ADME, organism-based. The conditions noted are these: in vivo. In a few lines: (§2)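 Male rats (Wistar Han) and Beagle dogs received 10 mg/kg as a 15 min iv infusion. Serial 200 µL whole-blood samples were taken from 0 to 24 h. Plasma levels were measured by LC–MS/MS against a standard curve after methanol protein precipitation. Parameters were estimated non-compartmentally.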

The nature of data set [7]: Half life in rat at 10 mg/kg, iv. The data set is classed as ADME, organism-based. Details: dose 10 mg/kg, route intravenous. The conditions noted are these: in vivo. In a few lines: as §2
Data set [8] in a line: AUC in rat at 10 mg/kg, iv. Details: dose 10 mg/kg, route intravenous. The settings on record: plasma. The data set is classed as ADME, organism-based. In a few lines:
as §2

A short description of data set [9]: Bioavailability in rat at 10 mg/kg, […]. Type of data set: ADME, organism-based. The conditions noted are these: in vivo.
Data set [10] in a line: Clearance in beagle dog at 10 mg/kg, iv. The data set is classed as ADME, organism-based, Canis lupus familiaris. Details: dose 10 mg/kg, route intravenous. The settings on record: in vivo. In a few lines:
as §2

Data set [11] in a line: Volume of distribution in beagle dog at 10 mg/kg, iv. The settings on record: in vivo. Details: dose 10 mg/kg, route intravenous. Type of data set: ADME, organism-based, Canis lupus familiaris. In a few lines: as §2
Data set [12] in a line: AUC in beagle dog at 10 mg/kg, iv. The data set is classed as ADME, organism-based, Canis lupus familiaris. Details: dose 10 mg/kg, route intravenous. The conditions noted are these: plasma. In a few lines: as §2
The target in data set [13] is Sodium-dependent noradrenaline transporter (Homo sapiens) (UniProt P23975). As to the kind of experiment: Inhibition of NET (unknown origin) at 30 uM.
Sodium-dependent noradrenaline transporter (Homo sapiens), sequence (P23975 whole entry): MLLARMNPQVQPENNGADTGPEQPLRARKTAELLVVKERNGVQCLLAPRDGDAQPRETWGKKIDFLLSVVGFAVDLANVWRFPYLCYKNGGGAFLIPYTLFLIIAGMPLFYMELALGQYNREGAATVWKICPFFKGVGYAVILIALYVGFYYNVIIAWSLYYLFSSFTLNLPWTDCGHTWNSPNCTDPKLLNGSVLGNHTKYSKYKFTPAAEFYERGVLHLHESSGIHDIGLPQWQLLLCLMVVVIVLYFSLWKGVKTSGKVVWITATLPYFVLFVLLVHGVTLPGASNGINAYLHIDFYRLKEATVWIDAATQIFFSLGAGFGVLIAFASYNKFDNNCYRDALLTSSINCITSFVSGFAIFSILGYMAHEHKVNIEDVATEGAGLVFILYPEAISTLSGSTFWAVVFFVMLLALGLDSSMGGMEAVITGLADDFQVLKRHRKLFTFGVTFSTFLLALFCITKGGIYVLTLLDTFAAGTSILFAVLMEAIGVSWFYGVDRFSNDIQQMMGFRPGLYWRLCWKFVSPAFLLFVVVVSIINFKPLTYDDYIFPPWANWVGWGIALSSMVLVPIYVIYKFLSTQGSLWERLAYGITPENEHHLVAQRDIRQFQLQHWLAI
Data set [14] addresses 5-hydroxytryptamine receptor 4 (Homo sapiens) (UniProt Q13639). As to the kind of experiment: Inhibition of 5-HT4 receptor (unknown origin) at 30 uM.
Data set [15] concerns the target Potassium voltage-gated channel subfamily A member 5 (Homo sapiens, UniProt P22460). As to the kind of experiment: Inhibition of potassium channel Kv1.5 (unknown origin). Put shortly:
(§3)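 Automated IonWorks patch clamp was run on CHO or HEK cells expressing each channel. A channel-specific voltage pulse was applied before compound and again about 3 min after addition.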

The target in data set [16] is T1, A-type voltage-gated potassium channel KCND3 (Homo sapiens, UniProt Q9UK17).
T1 sequence (Q9UK17 whole entry): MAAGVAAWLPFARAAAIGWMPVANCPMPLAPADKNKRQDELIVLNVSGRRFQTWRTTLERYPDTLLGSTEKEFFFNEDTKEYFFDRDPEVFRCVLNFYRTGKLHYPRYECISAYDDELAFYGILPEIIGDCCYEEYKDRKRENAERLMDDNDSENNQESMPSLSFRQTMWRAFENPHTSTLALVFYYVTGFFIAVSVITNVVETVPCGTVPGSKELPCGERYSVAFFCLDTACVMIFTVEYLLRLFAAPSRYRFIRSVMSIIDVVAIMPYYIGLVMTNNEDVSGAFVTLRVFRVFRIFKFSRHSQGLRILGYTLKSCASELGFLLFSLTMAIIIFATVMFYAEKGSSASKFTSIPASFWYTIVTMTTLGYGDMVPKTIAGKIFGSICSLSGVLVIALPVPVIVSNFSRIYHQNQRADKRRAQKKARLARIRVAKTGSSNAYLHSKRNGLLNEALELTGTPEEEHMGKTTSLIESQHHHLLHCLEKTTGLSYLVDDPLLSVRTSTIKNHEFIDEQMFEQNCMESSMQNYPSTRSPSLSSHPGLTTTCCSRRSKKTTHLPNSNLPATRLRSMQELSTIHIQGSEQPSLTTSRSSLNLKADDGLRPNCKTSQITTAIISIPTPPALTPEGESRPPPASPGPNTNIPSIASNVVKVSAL
As to the kind of experiment: Inhibition of potassium channel Kv4.3 (unknown origin). In a few lines: as §3

Data set [17] deals with Sodium channel protein type 5 subunit alpha (Homo sapiens, UniProt Q14524). As to the kind of experiment: Inhibition of […] channel Nav1.5 (unknown origin). Put shortly: as §3
The target of data set [18] is Voltage-dependent L-type calcium channel subunit alpha-1C (Homo sapiens, UniProt Q13936). As to the kind of experiment: Inhibition of […] channel Cav1.2 (unknown origin). In a few lines: as §3
Voltage-dependent L-type calcium channel subunit alpha-1C, sequence (Q13936 whole entry): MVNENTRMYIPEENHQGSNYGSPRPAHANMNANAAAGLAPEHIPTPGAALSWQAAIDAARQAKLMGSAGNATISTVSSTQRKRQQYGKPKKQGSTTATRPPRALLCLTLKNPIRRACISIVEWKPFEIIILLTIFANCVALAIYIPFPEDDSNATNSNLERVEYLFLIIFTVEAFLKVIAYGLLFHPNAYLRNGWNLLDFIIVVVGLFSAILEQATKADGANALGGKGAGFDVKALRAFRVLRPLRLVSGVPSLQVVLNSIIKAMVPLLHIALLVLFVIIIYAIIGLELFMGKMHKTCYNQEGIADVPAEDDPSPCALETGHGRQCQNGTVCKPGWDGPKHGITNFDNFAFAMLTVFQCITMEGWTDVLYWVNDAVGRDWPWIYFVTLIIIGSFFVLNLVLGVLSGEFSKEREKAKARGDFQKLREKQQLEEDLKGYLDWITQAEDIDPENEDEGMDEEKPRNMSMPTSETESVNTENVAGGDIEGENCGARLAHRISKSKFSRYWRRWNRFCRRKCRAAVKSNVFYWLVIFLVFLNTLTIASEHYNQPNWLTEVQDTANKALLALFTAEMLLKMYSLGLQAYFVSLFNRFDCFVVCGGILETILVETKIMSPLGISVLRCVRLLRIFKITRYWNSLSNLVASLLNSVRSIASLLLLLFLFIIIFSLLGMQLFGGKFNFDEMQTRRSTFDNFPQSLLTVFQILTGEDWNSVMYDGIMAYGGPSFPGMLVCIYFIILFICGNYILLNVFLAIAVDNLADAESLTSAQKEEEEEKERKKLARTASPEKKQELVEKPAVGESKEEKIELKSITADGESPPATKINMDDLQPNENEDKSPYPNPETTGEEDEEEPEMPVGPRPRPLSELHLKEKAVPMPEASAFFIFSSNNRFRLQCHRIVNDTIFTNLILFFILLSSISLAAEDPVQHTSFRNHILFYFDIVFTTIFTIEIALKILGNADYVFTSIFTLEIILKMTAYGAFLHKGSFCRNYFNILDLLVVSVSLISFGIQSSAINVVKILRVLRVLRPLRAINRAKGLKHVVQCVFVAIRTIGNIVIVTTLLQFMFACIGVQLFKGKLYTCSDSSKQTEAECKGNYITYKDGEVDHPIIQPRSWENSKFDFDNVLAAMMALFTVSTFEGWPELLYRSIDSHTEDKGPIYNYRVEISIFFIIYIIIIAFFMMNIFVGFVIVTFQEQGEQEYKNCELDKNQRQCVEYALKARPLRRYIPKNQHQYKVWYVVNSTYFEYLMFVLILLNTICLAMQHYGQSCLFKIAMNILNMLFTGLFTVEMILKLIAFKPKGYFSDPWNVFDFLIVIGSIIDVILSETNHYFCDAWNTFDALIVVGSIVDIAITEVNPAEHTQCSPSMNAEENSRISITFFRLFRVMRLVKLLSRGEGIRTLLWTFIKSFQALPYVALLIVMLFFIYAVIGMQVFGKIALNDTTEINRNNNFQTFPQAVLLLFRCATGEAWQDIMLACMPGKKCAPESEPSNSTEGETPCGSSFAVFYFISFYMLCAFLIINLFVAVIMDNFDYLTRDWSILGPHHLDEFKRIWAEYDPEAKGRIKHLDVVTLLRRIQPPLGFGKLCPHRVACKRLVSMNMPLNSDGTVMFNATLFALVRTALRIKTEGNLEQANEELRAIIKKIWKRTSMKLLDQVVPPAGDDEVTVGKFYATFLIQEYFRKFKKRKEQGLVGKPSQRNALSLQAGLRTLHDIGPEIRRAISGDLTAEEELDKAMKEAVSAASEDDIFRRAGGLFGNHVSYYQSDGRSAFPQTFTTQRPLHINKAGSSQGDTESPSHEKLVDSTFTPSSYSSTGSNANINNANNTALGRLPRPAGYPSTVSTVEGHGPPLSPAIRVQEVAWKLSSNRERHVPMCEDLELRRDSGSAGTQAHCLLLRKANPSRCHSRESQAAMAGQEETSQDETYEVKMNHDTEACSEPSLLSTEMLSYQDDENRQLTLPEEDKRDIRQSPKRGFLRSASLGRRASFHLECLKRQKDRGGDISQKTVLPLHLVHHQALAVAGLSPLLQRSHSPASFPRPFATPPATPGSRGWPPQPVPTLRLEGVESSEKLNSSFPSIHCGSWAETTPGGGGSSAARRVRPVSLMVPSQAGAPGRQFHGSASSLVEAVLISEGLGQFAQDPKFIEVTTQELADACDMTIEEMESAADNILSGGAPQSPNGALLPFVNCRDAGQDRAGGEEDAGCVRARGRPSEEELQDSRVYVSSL
Data set [19] deals with Voltage-dependent T-type calcium channel subunit alpha-1H (Homo sapiens, UniProt O95180). As to the kind of experiment: Inhibition of […] channel Cav3.2 (unknown origin). Put shortly:
as §3

The target in data set [20] is T2, Potassium/sodium hyperpolarization-activated cyclic nucleotide-gated channel 4 (Homo sapiens, UniProt Q9Y3Q4).
T2 sequence (Q9Y3Q4 whole entry): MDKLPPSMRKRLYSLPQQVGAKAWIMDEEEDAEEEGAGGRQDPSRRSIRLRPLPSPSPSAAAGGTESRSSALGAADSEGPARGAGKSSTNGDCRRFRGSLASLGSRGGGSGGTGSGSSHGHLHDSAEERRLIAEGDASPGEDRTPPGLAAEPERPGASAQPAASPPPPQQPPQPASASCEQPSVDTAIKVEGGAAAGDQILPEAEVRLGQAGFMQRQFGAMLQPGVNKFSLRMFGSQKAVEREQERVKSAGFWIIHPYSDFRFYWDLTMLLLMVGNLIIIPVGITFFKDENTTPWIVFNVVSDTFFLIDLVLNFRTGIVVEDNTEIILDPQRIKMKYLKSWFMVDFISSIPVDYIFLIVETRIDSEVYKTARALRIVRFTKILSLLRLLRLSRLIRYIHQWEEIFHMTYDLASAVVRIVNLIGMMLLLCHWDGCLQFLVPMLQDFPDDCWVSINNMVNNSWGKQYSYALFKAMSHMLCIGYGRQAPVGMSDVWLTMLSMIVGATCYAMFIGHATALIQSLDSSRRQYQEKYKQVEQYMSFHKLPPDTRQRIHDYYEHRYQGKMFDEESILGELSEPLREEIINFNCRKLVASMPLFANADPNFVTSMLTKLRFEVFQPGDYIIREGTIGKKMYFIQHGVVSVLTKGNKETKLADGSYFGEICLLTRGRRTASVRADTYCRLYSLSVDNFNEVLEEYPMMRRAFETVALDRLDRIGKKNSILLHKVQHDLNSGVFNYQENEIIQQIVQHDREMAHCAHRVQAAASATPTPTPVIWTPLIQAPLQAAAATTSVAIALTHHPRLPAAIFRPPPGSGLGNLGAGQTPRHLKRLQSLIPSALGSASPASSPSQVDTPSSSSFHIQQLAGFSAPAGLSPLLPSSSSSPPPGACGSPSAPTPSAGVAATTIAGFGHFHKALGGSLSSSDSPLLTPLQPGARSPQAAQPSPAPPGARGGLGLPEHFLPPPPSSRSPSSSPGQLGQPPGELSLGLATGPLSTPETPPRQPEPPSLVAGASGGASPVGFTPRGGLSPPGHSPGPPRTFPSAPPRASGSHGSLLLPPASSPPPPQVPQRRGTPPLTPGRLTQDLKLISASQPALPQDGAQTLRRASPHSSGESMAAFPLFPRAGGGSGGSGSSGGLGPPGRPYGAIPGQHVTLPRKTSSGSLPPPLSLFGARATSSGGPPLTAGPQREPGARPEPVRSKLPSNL
As to the kind of experiment: Inhibition of potassium channel HCN4 (unknown origin). In a few lines: as §3

In brackets after ≈: the same amount, converted by molar mass.

5-hydroxytryptamine receptor 4 (Homo sapiens), sequence (Q13639 whole entry): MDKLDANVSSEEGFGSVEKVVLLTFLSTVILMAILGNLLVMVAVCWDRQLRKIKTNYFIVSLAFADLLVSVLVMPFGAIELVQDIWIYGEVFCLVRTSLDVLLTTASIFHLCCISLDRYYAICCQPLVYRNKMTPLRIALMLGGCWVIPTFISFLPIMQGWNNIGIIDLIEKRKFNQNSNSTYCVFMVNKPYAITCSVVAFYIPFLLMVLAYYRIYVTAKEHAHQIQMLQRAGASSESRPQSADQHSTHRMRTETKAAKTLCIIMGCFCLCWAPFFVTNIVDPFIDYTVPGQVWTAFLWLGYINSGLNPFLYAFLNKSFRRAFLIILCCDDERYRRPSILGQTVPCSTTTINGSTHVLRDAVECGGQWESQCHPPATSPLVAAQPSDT
Potassium voltage-gated channel subfamily A member 5, sequence (P22460 whole entry): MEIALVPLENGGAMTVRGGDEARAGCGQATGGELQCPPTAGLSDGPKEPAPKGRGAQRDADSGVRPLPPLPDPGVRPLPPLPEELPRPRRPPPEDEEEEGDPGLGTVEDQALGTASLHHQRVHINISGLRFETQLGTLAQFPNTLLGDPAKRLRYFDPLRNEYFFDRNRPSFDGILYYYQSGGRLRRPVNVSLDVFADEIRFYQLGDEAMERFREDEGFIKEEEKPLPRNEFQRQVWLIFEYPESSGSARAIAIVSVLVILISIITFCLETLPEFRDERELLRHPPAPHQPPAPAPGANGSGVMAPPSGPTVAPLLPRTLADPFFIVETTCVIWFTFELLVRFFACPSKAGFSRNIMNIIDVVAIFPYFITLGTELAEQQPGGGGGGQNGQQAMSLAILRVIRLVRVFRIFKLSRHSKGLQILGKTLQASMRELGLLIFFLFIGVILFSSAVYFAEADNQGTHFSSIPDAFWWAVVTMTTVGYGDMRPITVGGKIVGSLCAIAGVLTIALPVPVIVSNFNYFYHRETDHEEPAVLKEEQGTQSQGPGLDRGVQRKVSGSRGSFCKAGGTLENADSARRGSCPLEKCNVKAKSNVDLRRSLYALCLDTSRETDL

`COc1ccc2ncc(=O)n(CCN3CCC(NCc4ccc5c(n4)NC(=O)CO5)CC3)c2c1`: the solubility in data set [1] was more than 333 µM. Also, the MIC90 is 1 µg/mL (≈ 2.15 µM) in data set [2], 4 µg/mL (≈ 8.61 µM) in [4] and 0.25 µg/mL (≈ 0.538 µM) in data set [5]. Further, the IC50 in data set [3] was 0.0022 µM; in data set [15] it was more than 100 µM; in data set [16], more than 100 µM; in data set [17], 92 µM; in data set [18] it was more than 333 µM; in data set [19], more than 100 µM. In data set [20], this compound showed an IC50 of more than 100 µM. Further, the clearance in [6] turned out to be 252 mL/min/kg; in data set [10], 8.5 mL/min/kg. The same compound showed a half-life in data set [7] of 1.9 h. For the same compound, the AUC in [8] was 190 ng·h/mL; in [12] it was 6800 ng·h/mL. In data set [9], this compound returned a bioavailability of 18%. Moreover, the Vd in data set [11] stood at 2 L/kg. In addition, the inhibition in data set [13] was 61%; in [14], 99%.
The compound `N[C@@H](Cn1c(=O)cnc2ccc(F)cc21)[C@H]1CC[C@H](NCc2ncc3c(n2)NC(=O)CO3)CC1` came in with a solubility in data set [1] of more than 333 µM. Also, the MIC90 in data set [2] is 0.5 µg/mL (≈ 1.07 µM); in data set [4], 4 µg/mL (≈ 8.56 µM); in data set [5], 1 µg/mL (≈ 2.14 µM). Also, the IC50 is 0.003 µM in [3]; more than 100 µM in data set [15]; more than 100 µM in [16]; more than 333 µM in [17]; more than 333 µM in data set [18]; more than 100 µM in [19]. The same compound displayed an IC50 in [20] of more than 100 µM. For the same compound, the results for the clearance in [6] and in data set [10] were 46 mL/min/kg and 14 mL/min/kg, respectively. This compound had a half-life in [7] of 10 h. In addition, the values for the AUC in [8] and in [12] were 3300 ng·h/mL and 12000 ng·h/mL, respectively. For the same compound, the bioavailability in [9] was found to be 2%. Also, in [11], the Vd is 4 L/kg. Further, the inhibition was determined as 9% in [13] and 7% in data set [14].
